Measured values taken from publication PMC3109609 (Journal of medicinal chemistry, 2010).
Several values for one entry are separate records, joined by “and”; a condition that tells them apart may be missing. Identical values can stand only once.

Experiments:
human ΔF508-CFTR = human ΔF508-CFTR (Homo sapiens, UniProt P13569, DEL508-508); test: ΔF508-CFTR corrector activity assay; type: cell-based; details: concentration-dependent increase in I− influx in FRT ΔF508-CFTR cells
[1] = type: physicochemical
Method in brief: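 Reverse-phase HPLC retention time gave log k (capacity factor). A calibration line of log k against known logP was built from reference compounds and used to convert each test compound's log k to logP.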

Row | Compound | ΔF508-CFTR corrector activity (in words) (human ΔF508-CFTR) | chromatographic logP [1] | logP difference versus bithiazole 1 (lower) ([1]; 14h compared with bithiazole CF corrector 1)
1 | COc1ccc(NC(=O)c2cc(-c3sc(NC(=O)C(C)(C)C)nc3C)n(-c3ccc(Br)cc3)n2)cc1 [11d, 1-(4-Bromophenyl)-N-(4-methoxyphenyl)-5-(4-methyl-2-pivalamidothiazol-5-yl)-1H-pyrazole-3-carboxamide] | relatively low activity |  | 
2 | COc1ccc(Cl)cc1Cn1nc(-c2sc(NC(=O)C(C)(C)C)nc2C)cc1C(=O)N1CCOCC1 [14h, N-(5-(1-(5-chloro-2-methoxybenzyl)-5-(morpholine-4-carbonyl)-1H-pyrazol-3-yl)-4-methylthiazol-2-yl)pivalamide] |  | 4.1 | 1.2 log units and ~ 1.2 log units
3 | COc1ccc(Cl)cc1Cn1nc(-c2sc(NC(=O)C(C)(C)C)nc2C)cc1C(=O)NCCO [14j, 1-(5-chloro-2-methoxybenzyl)-N-(2-hydroxyethyl)-3-(4-methyl-2-pivalamidothiazol-5-yl)-1H-pyrazole-5-carboxamide] | retains corrector activity | 3.5 | 
4 | COc1ccc(Cl)cc1Nc1nc(-c2sc(NC(=O)C(C)(C)C)nc2C)cs1 [compound 1, reference compound] |  | > 5 | 
